Source: ChEMBL document CHEMBL3997769, “Discovery and preclinical evaluation of 7-benzyl-N-(substituted)-pyrrolo[3,2-d]pyrimidin-4-amines as single agents with microtubule targeting effects along with triple-acting angiokinase inhibition as antitumor agents” (Bioorg Med Chem, 2017)
Active and inactive are the calls of the source. The calls are words filed in the database; no cut-off is given here.

Experiments:
[1] = Inhibition of bovine brain tubulin assembly preincubated for 15 mins followed by GTP addition measured for 20 mins by spectrophotometric method; set-up: species or system Bos taurus
Bos taurus = species on record: Bos taurus; assay: Displacement of [3H]colchicine from bovine brain tubulin at 1 uM measured after 10 mins by liquid scintillation counting method relative to control
A-431 = assay: Cytotoxicity against human A431 cells; type: functional, cell-based
MOLT-4 = assay: Growth inhibition of human MOLT4 cells incubated for 48 hrs by sulforhodamine B assay; type: functional; conditions: MOLT-4, 48 h
A549 = assay: Growth inhibition of human A549/ATCC cells incubated for 48 hrs by sulforhodamine B assay; type: functional; conditions: A549, 48 h
NCI-H226 = assay: Growth inhibition of human NCI-H226 cells incubated for 48 hrs by sulforhodamine B assay; type: functional; conditions: NCI-H226, 48 h
NCI-H23 = assay: Growth inhibition of human NCI-H23 cells incubated for 48 hrs by sulforhodamine B assay; type: functional; conditions: NCI-H23, 48 h
NCI-H322M = assay: Growth inhibition of human NCI-H322M cells incubated for 48 hrs by sulforhodamine B assay; type: functional
COLO 205 = assay: Growth inhibition of human COLO205 cells incubated for 48 hrs by sulforhodamine B assay; type: functional; conditions: COLO 205, 48 h
HCT-116 = assay: Growth inhibition of human HCT116 cells incubated for 48 hrs by sulforhodamine B assay; type: functional; conditions: HCT-116, 48 h
HT-29 = assay: Growth inhibition of human HT-29 cells incubated for 48 hrs by sulforhodamine B assay; type: functional; conditions: HT-29, 48 h
SW-620 = assay: Growth inhibition of human SW620 cells incubated for 48 hrs by sulforhodamine B assay; type: functional; conditions: SW-620, 48 h
SF-295 = assay: Growth inhibition of human SF295 cells incubated for 48 hrs by sulforhodamine B assay; type: functional; conditions: SF-295, 48 h
SNB-75 = assay: Growth inhibition of human SNB75 cells incubated for 48 hrs by sulforhodamine B assay; type: functional; conditions: SNB-75, 48 h
Malme-3M = assay: Growth inhibition of human MALME-3M cells incubated for 48 hrs by sulforhodamine B assay; type: functional
SK-MEL-28 = assay: Growth inhibition of human SK-MEL-28 cells incubated for 48 hrs by sulforhodamine B assay; type: functional; conditions: SK-MEL-28, 48 h
OVCAR-3 = assay: Growth inhibition of human OVCAR3 cells incubated for 48 hrs by sulforhodamine B assay; type: functional; conditions: OVCAR-3, 48 h
OVCAR-5 = assay: Growth inhibition of human OVCAR5 cells incubated for 48 hrs by sulforhodamine B assay; type: functional; conditions: OVCAR-5, 48 h
NCI/ADR-RES = assay: Growth inhibition of human NCI/ADR-RES cells incubated for 48 hrs by sulforhodamine B assay; type: functional
A498 = assay: Growth inhibition of human A498 cells incubated for 48 hrs by sulforhodamine B assay; type: functional; conditions: A498, 48 h
ACHN = assay: Growth inhibition of human ACHN cells incubated for 48 hrs by sulforhodamine B assay; type: functional
Mus musculus = assay: Toxicity in Balb/cJ mouse implanted with luciferase/GFP-tagged mouse 4T1 cells assessed as body weight change at 50 mg/kg, ip administered three times weekly measured at day 40 post dose; type: organism-based; conditions: in vivo
4T1 = assay: Antitumor activity against luciferase/GFP-tagged mouse 4T1 cells implanted in Balb/cJ mouse assessed as reduction in lung metastasis at 50 mg/kg, ip administered three times weekly by fluorescence microscopic method; type: functional, organism-based
Summary of the method: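 Orthotopic 4T1-Luc2-GFP allograft in the mammary fat pad of female BALB/cJ mice; IP treatment in 5% Pharmasolve/5% Solutol HS in saline began one week after implantation. At study end, lungs were excised from mice euthanized under isoflurane and imaged with a GFP-filter fluorescence dissecting microscope; GFP-positive metastases per lung counted. n = 9-10.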

COc1ccc(N(C)c2nc(C)nc3c(Cc4ccccc4)cn(C)c23)cc1.Cl
IC50 [1]: 480 nM | inhibition (Bos taurus): 73% | IC50 (A-431): 1200 nM | GI50 (MOLT-4): 50.8 nM | GI50 (A549): 44 nM | GI50 (NCI-H226): 304 nM | GI50 (NCI-H23): 45.8 nM | GI50 (NCI-H322M): 73.6 nM | GI50 (COLO 205): 26.3 nM | GI50 (HCT-116): 35 nM | GI50 (HT-29): 35.1 nM | GI50 (SW-620): 38.4 nM | GI50 (SF-295): 30.4 nM | GI50 (SNB-75): 27.8 nM | GI50 (Malme-3M): 17.7 nM | GI50 (SK-MEL-28): 48.7 nM | GI50 (OVCAR-3): 35.2 nM | GI50 (OVCAR-5): 269 nM | GI50 (NCI/ADR-RES): 32.8 nM | GI50 (A498): 20.2 nM | GI50 (ACHN): 172 nM | Activity (Mus musculus): Non-Toxic | Activity (4T1): Active
